Drawing on ChEMBL document CHEMBL1817604, “Synthesis and biological evaluation of 1-(4'-Indolyl and 6'-Quinolinyl) indoles as a new class of potent anticancer agents” (Eur J Med Chem, 2011), this text covers IC50 and Activity for 17 compounds.

Some results are limits rather than exact numbers.

The test system of test [1] is KB. The test can be described thus: Antiproliferative activity against human KB cells after 72 hrs by methylene blue assay. It is filed as functional, cell-based. The method in brief:
(§1)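 Lines kept in RPMI-1640 with 5% fetal bovine serum. Log-phase cells seeded at 5000 cells/mL/well in 24-well plates, then exposed to compound.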

Test [2] in a line: Antiproliferative activity against human KB-VIN10 cells over-expressing P-gp 170/MDR1 after 72 hrs by methylene blue assay. As to conditions: KB-VIN10, 72 h. Type of test: functional, cell-based. The method in brief:
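KB-VIN10 is a P-gp 170/MDR1-overexpressing subline derived from KB by continuous exposure to rising vincristine. It is maintained in growth medium with 10 nM vincristine. Log-phase cells seeded at 5000 cells/mL/well in 24-well plates before compound exposure.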

For test [3], the system named is HT-29. The test can be described thus: Antiproliferative activity against human HT-29 cells after 72 hrs by methylene blue assay. It is filed as functional, cell-based. The conditions noted are these: HT-29, 72 h. Put shortly: as §1
The subject of test [4] is MKN-45. The test can be described thus: Antiproliferative activity against human MKN45 cells after 72 hrs by methylene blue assay. Type of test: functional, cell-based. As to conditions: MKN-45, 72 h. Put shortly: as §1
Test [5] relates to NCI-H460. Nature of the test: Antiproliferative activity against human H460 cells after 72 hrs by methylene blue assay. Type of test: functional, cell-based. The conditions noted are these: NCI-H460, 72 h. The method in brief:
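Log-phase cells seeded at 5000 cells/mL/well in 24-well plates, then exposed to compound.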

Test [6] is filed under the species Bos taurus. Nature of the test: Displacement of [3H]colchicine from biotin-labeled bovine brain tubulin at 5 uM after 2 hrs by liquid scintillation counter.
Test [7] in a line: Inhibition of bovine brain tubulin polymerization after 30 mins by turbidimetry analysis.
The nature of test [8]: Inhibition of tubulin polymerization. The method in brief: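 Bovine brain MAP-rich tubulin, 4 mg/mL in 100 mM PIPES (pH 6.9), 2 mM MgCl₂, 1 mM GTP, […] per well, with test compound or 2% (v/v) DMSO control. Turbidity read at 350 nm, 37 °C, every 30 s for 30 min.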

For the compound `COc1cc2c(ccn2-c2cccc3ncccc23)c(OC)c1OC`, the IC50 in test [1] was 900 nM; in test [2], 535 nM; in test [3], 921 nM; in test [4], 682 nM; in test [5], 955 nM.
For `COc1cc2c(ccn2-c2ccnc3ccccc23)c(OC)c1OC` the same measures were 216 nM, 130 nM, 329 nM, 197 nM and 318 nM.
Regarding `COc1cc2c(ccn2-c2cccc3c2ccn3C)c(OC)c1OC`, in test [6], the Activity is 83%. Moreover, the IC50 in test [1] is 32 nM; in test [2], 25 nM; in test [3], 44 nM; in test [4], 40 nM; in test [7] it was 1700 nM; in test [5], 49 nM.
Consider `COc1cc2c(ccn2-c2ccc3ncncc3c2)c(OC)c1OC`, for which the IC50 turned out to be 7950 nM in test [1]; 3450 nM in test [2]; 8140 nM in test [3]; 4310 nM in test [4]; 7520 nM in test [5].
Regarding `COc1cc2c(c(OC)c1OC)-c1ccc(OC)c(=O)cc1[C@@H](NC(C)=O)CC2` [COLCHICINE], the IC50 in test [1] is 10 nM; in test [2], 121 nM; in test [3], 15 nM; in test [4], 12 nM.
Consider `COc1cc2c(ccn2-c2ccc3occc3c2)c(OC)c1OC`, for which the IC50 in test [1] was determined as 537 nM; in test [2], 265 nM; in test [3], 646 nM; in test [4] it was 322 nM; in test [5] it was 690 nM.
Take `COc1ccc2nc(-n3ccc4c(OC)c(OC)c(OC)cc43)ccc2c1`: the IC50 was found to be 7370 nM in test [1]; 9110 nM in test [2]; 3650 nM in test [3]; 11500 nM in test [4]; 6170 nM in test [5].
For the compound `COc1ccc(/C=C\c2cc(OC)c(OC)c(OC)c2)cc1O` [COMBRETASTATIN A4], in test [6], the Activity was 97%. Further, the IC50 in test [1] is 2 nM; in test [2], 0.7 nM; in test [3] it was 94 nM; in test [4], 4.8 nM; in test [5], 2.3 nM.
Consider `COc1ccc2c(-n3ccc4c(OC)c(OC)c(OC)cc43)cn(C)c2c1`, for which the IC50 in test [1] stood at 85 nM; in test [2], 40 nM; in test [3], 81 nM; in test [4] it was 59 nM; in test [5], 81 nM.
`COc1ccc2ccc3cc(OC)c(OC)c(OC)c3c2c1` yielded an IC50 in test [8] of over 40000 nM.
As for `COc1cc2c(ccn2-c2ccc3c(ccn3C)c2)c(OC)c1OC`, in test [6], the Activity amounted to 65%. Besides, the IC50 in test [1] was found to be 73 nM; in test [2], 53 nM; in test [3], 74 nM; in test [4], 40 nM; in test [7] it was 2700 nM; in test [5], 76 nM.
Compound `COc1ccc(-n2ccc3c(OC)c(OC)c(OC)cc32)c(N)c1` showed an Activity in test [6] of 44%. For the same compound, the IC50 in test [1] amounted to 102 nM; in test [2] it was 50 nM; in test [3], 101 nM; in test [4], 49 nM; in test [7] it was 4700 nM; in test [5] it was 96 nM.
In the case of `COc1cc2c(ccn2-c2ccc(N(C)C)cc2)c(OC)c1OC`, the IC50 in test [1] turned out to be 148 nM; in test [2], 63 nM; in test [3], 148 nM; in test [4] it was 105 nM; in test [5], 172 nM.
Regarding `COc1ccc(-n2ccc3c(OC)c(OC)c(OC)cc32)cc1`, the IC50 came to 186 nM in test [1]; 135 nM in test [2]; 179 nM in test [3]; 145 nM in test [4]; 198 nM in test [5].
`COc1cc2c(ccn2-c2ccc3ncccc3c2)c(OC)c1OC` showed an Activity in test [6] of 72%. In addition, the IC50 amounted to 18 nM in test [1]; 11 nM in test [2]; 34 nM in test [3]; 24 nM in test [4]; 2700 nM in test [7]; 31 nM in test [5].
In the case of `COc1ccc(-n2ccc3c(OC)c(OC)c(OC)cc32)cc1N`, the IC50 in test [1] amounted to 3250 nM; in test [2], 1380 nM; in test [3] it was 4150 nM; in test [4], 1540 nM; in test [5], 2390 nM.
`COc1ccc(-n2ccc3c(OC)c(OC)c(OC)cc32)cc1O`: the IC50 in test [1] was 131 nM; in test [2], 68 nM; in test [3] it was 6400 nM; in test [4], 5900 nM; in test [5], 737 nM.
